Laboratory results from PMC10441371 (bioRxiv, 2023).
“Also recorded” adds a separate entry of the source. Where a name gives a salt, the structure may show the parent alone. Read-outs that look alike come from different tables or passages of the source.

Experiments:
[1] = type: in vivo, Sprague Dawley rats; settings: for Levels in liver, mean (SD): wet weight; for Detection in the brain: PCB 52 exposed rats
[2] = system: endogenous serum metabolites; assay: Targeted metabolomics of serum samples; type: in vivo, Sprague Dawley rats; settings: 0 to 100 mg/kg BW IP, 3 weeks
Procedure, shortened: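 In female Sprague Dawley rats, serum was taken 3 weeks after a single IP dose of vehicle or 1–100 mg/kg test compound. Heart blood clotted ≥30 min at room temperature and was spun at 2,500 g (10 min, 4°C). Extracts (solvent:sample 18:1, −20°C 1 h) were methoximated (60°C 1 h), then TMS-derivatized (60°C 30 min). GC-Orbitrap analysis used EI full scan m/z 56.7–850 against a 94-metabolite list. Intensities were total-normalized; data were analyzed by PLS-DA and dose linear regression with Benjamini-Hochberg FDR.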

[3] = system: dopamine and its metabolites, DOPAL and DOPAC; assay: Dopamine and metabolites analysis in striatum; type: in vivo, Sprague Dawley rats; settings: different doses of PCB 52 IP, 3 weeks post injection, vs vehicle
Procedure, shortened: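 Female Sprague Dawley rats (4–5 weeks, 75–100 g, acclimated 1 week) got a single IP injection of corn oil or test compound in corn oil at 1, 10 or 100 mg/kg BW. They were euthanized after 3 weeks by CO2 and thoracotomy. Nigrostriatal tissue was homogenized in ice-cold 0.3 M perchloric acid and spun at 10,000 g for 10 min. Supernatant went to capillary HPLC with coulometric detection (guard +350, E1 −150, E2 +200 mV). Values are pmol/mg tissue; ANOVA with Tukey.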

CYP2B = settings: PCB 52 exposure; ref Parkinson et al., 1983; cited from earlier work
[4] = General toxicity: body and organ weights after IP exposure; type: in vivo, Sprague Dawley rats
Procedure, shortened: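 Rats were female Sprague Dawley, 4–5 weeks old and 75–100 g, acclimated 1 week. Each received a single IP dose of corn oil vehicle or test compound at 1, 10 or 100 mg/kg BW. Body weight was recorded at 5 time points over 3 weeks. After CO2 euthanasia, liver, spleen and thymus were excised; liver weight was adjusted for body weight. Groups were compared by one-way ANOVA with Tukey, p<0.05.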

[5] = male rats, single IP dose 150 mg/kg BW; ref Parkinson et al., 1983; cited from earlier work
SH-SY5Y cell line = settings: ref Rodriguez et al., 2018; cited from earlier work
SULT2A1 = settings: ref Parker et al., 2018; cited from earlier work
N27 cell line = settings: ref Rodriguez et al., 2018; cited from earlier work
SULT1E1 = settings: ref Parker et al., 2018; cited from earlier work
thyroid hormone receptor = settings: ref Kitamura et al., 2005; cited from earlier work
estrogenic activity = settings: ref Kitamura et al., 2005; cited from earlier work
[6] = 10 mg/kg BW PCB 52 IP, 3 weeks after dosing, N = 3
[7] = 100 mg/kg BW PCB 52 IP, 3 weeks after dosing, N = 5
[8] = no dose-response relationship observed
[9] = 1, 10 or 100 mg/kg BW IP, 3 weeks, body weight-adjusted, vs vehicle

## Oc1cc(Cl)cc(-c2cc(Cl)ccc2Cl)c1Cl [X1-PCB 52, 2,2’,5,5’-tetrachlorobiphenyl-3-ol]
[1]; 10 mg/kg BW PCB 52 IP, 3 weeks after dosing
  Estimated mean level in the serum: 0.07 ng/kg BW
[1]; [6]
  Levels in liver, mean (SD): 0.28 ng/g
[1]; [7]
  Levels in serum, mean (SD): 0.69 ng/g
  Levels in liver, mean (SD): 0.85 ng/g
[1]
  Detection in the brain: observed in the brain of one animal
[1]; all other exposure groups (below high dose)
  Detection in adipose tissue: below the LOD
[1]; high-dose group (100 mg/kg BW)
  Detection in adipose tissue: present

## Clc1ccc(Cl)c(-c2cc(Cl)ccc2Cl)c1 [PCB 52, 2,2',5,5'-Tetrachlorobiphenyl]
[2]
  Serum L-cysteine levels: decreased dose-dependent
  Serum L-histidine levels: dose-dependent increase
  Serum cytosine levels: decreased dose-dependent
  Serum erythrose levels: decreased dose-dependent
  Serum glycine levels: dose-dependent increase
  Serum orotic acid levels: decreased dose-dependent
  Serum sphingosine levels: decreased dose-dependent
[2]; [8]
  Serum linoleic acid levels: significantly affected
  Serum thymine levels: significantly affected
[2]; out of the 81 metabolites included, raw p-values < 0.05
  Number of significantly altered serum metabolites: 9
[1]; brain (lowest ratio)
  Ratio of mean PCB 52 tissue levels, 100 mg/kg BW vs 10 mg/kg BW dose group: 2.9
[1]; highest ratio among tissues, tissue not given
  Ratio of mean PCB 52 tissue levels, 100 mg/kg BW vs 10 mg/kg BW dose group: 5.6
[1]; liver
  Ratio of mean PCB 52 levels, 10 mg/kg BW vs 1 mg/kg BW dose group: ~7.0 times
[1]; serum
  Ratio of mean PCB 52 levels, 10 mg/kg BW vs 1 mg/kg BW dose group: approximately 4.0 times
[1]; three weeks following the IP injection
  Presence in tissues investigated (adipose, brain, liver, serum): present in all tissues investigated
[3]
  DOPAC levels in the striatum: no significant differences; also recorded: not significantly different
  DOPAL levels in the striatum: no significant differences; also recorded: not significantly different
  Dopamine levels in the striatum: no significant differences; also recorded: not significantly different
CYP2B
  CYP2B enzyme activity in the rat liver: induced
[4]; 10 mg/kg BW IP, 3 weeks, vs vehicle group, p < 0.05
  Effect on bodyweight-adjusted liver weights: significantly smaller; also recorded: significant decrease
[4]; 1, 10 or 100 mg/kg BW IP, 3-week study, vs vehicle
  Effect on overall body weight: did not affect; also recorded: no significant impact
[4]; [9]
  Effect on spleen weights: did not affect
  Effect on thymus weights: did not affect
[5]
  Bodyweight-adjusted liver weights vs control: not significantly different

## O=S(=O)(O)Oc1cc(Cl)c(-c2cc(Cl)ccc2Cl)cc1Cl [PCB 52 sulfate]
SH-SY5Y cell line
  Toxicity: low micromolar range
SULT2A1
  Inhibition of SULT2A1: inhibitors
N27 cell line
  Toxicity: low micromolar range
SULT1E1
  Inhibition of SULT1E1: inhibitor

## Oc1cc(Cl)c(-c2cc(Cl)ccc2Cl)cc1Cl [4-OH-PCB 52, 2,5-dichloro-4-(2,5-dichlorophenyl)phenol]
Thyroid hormone receptor
  Affinity for the thyroid hormone receptor: low affinity
[1]; [6]
  Levels in liver, mean (SD): 0.15 ng/g
[1]; [7]
  Levels in liver, mean (SD): 0.57 ng/g
[1]
  Detection in the brain: observed in the brain of one animal
[1]; high-dose group (100 mg/kg BW)
  Detection in adipose tissue: detected only in adipose tissue from one animal
Estrogenic activity
  Estrogenic activity in vitro: low estrogenic activity
SULT2A1
  Inhibition of SULT2A1: inhibitors
